# Laboratory results: PubChem BioAssay
# Activity calls are given as the source filed them. Cut-off read from the data, not from the text of the source, unless noted: active = inhibition above about 30%; inactive = the rest.
# How the values were obtained:
# [1] = SK-BR-3 cell growth inhibitors, pilot screen, 24 h, human (AID 572;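 active = viability at or below 10% of carrier control in both of two separate runs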;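 note: compound exposure lasted between 18 and 24 h rather than exactly 24 h; 100% = carrier-treated control wells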); conditions: SK-BR-3 viability, CellTiter-Glo luminescence, at 10 µM, stronger effect = lower value
# [2] = HUVEC growth inhibition – cell-based, human, primary screen (AID 575;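 active = viability at or below 30% in both replicate assays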;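 note: 100% = median of untreated cell wells with 0.1% DMSO on each plate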); conditions: HUVEC proliferation, CellTiter-Glo luminescence, 72 h; at 10 µM; stronger effect = lower value
# In short: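 Assay system: Primary human umbilical vein endothelial cells | Quantity: 1250 cells per well | Medium: Supplemented EBM, 2% fetal bovine serum | Detection: CellTiter-Glo luminescence measuring cellular ATP | Read-out: % viability vs DMSO wells | Plate: Collagen-coated 384-well format | Times: 72 h exposure, 37 °C, 5% CO2, 30 min RT equilibration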
# [3] = growth inhibitors of H69AR lung tumor, primary screen, human, duplicate replicates (AID 580;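 active = viability at or under a set limit in both replicates, limit being median viability minus 3 SD, cut at about 48% in these data, passing the limit was not always enough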;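 note: 100% = mean luminescence of untreated wells and 0% = no signal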); conditions: H69AR lung tumor cells viability, ATP luminescence, 72 h; at 10 µM; stronger effect = lower value
# [4] = reversal of MRP1-mediated doxorubicin resistance, pilot screen, H69AR cells, doxorubicin co-treatment (AID 601;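 active = viability loss from added drug above about 55%, and viability with drug at most 40%, in both replicates, limit read from the data, passing the limit was not always enough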); conditions: CellTiter-Glo, 72 h, at 10 µM; for differential viability (reversal): stronger effect = higher value
# [5] = 384-well plate pilot, post-Golgi transport modulator project, inhibition of yeast transport mutant growth (AID 636; in the data active = inhibition above about 31%); conditions: absorbance 615 nm, about 18 h, stronger effect = higher value
# [6] = growth suppression of yeast trafficking mutant, preliminary HTS, modulators of trafficking downstream of Golgi apparatus project, 1536-format plate, OD 615 nm (AID 637); conditions: yeast transport mutant growth, absorbance 615 nm, 18 h; stronger effect = higher value
# [7] = H69AR cells + 2 uM doxorubicin, measured here: viability with 2 uM doxorubicin, stronger effect = lower value
# [8] = H69AR cells, compound alone cytotoxicity
SMILES,viability [1],viability [2],viability [3],differential viability (reversal) ([4]; H69AR cells + 2 uM doxorubicin),"viability [4, 7] [%]","viability [4, 8] [%]",inhibition [5],inhibition [6]
Cc1cc(Oc2ccc(Cl)cc2)nc(-c2ccccc2O)n1,98% (inactive),84.7% (inactive),93.9% (inactive),3.2% (inactive),90.7,93.9,2.73% (inactive),-7.38% (inactive)
CC1CCc2c(sc3c2C2=NS(=O)(=O)CCN2C=N3)C1 (configuration not stated),88.5% (inactive),107% (inactive),80.6% (inactive),-7.62% (inactive),88.2,80.6,-9.73% (inactive),3.81% (inactive)
Cc1ccc(Nc2nc(N)nc(CN3CCN(Cc4ccc5c(c4)OCO5)CC3)n2)cc1,93% (inactive),106% (inactive),82.2% (inactive),2.44% (inactive),79.7,82.2,-8.27% (inactive),-4.91% (inactive)
O=C(NCC(=O)N(c1cccnc1)C(C(=O)NC1CCCCC1)c1cccnc1)c1ccco1 (configuration not stated),111% (inactive),113% (inactive),109% (inactive),9.06% (inactive),99.9,109,-3.07% (inactive),4.91% (inactive)
NCc1ccc(S(N)(=O)=O)cc1,124% (inactive),84.8% (inactive),102% (inactive),9.47% (inactive),92.1,102,-1.43% (inactive),6.33% (inactive)
CC1CCCN(S(=O)(=O)c2ccc(C(=O)Nc3nnc(-c4ccccc4Cl)o3)cc2)C1 (configuration not stated),87% (inactive),11.1% (active),18.9% (active),-19% (inactive),37.9,18.9,11.6% (inactive),6.56% (inactive)
COc1ccc(OC)c(NC(=O)CS(=O)(=O)c2ccccc2)c1,124% (inactive),94.7% (inactive),86.3% (inactive),-7.39% (inactive),93.7,86.3,-6.3% (inactive),0.91% (inactive)
O=C(COC(=O)c1ccccc1C(=O)c1ccccc1)c1ccco1,59% (inactive),105% (inactive),90.3% (inactive),2.52% (inactive),87.8,90.3,-1.1% (inactive),2.36% (inactive)
NS(=O)(=O)c1ccc(CCNC(=O)CCC2COc3ccccc3O2)cc1 (configuration not stated),90% (inactive),105% (inactive),95.8% (inactive),8.33% (inactive),87.5,95.8,-5.62% (inactive),0.16% (inactive)
O=S(=O)(Nc1nc2ccccc2nc1NCc1ccco1)c1cccs1,91% (inactive),100% (inactive),29% (active),-23% (inactive),51.9,29,-5.68% (inactive),0.73% (inactive)
Cc1ccc(-c2nnc3c4ccccc4c(C)nn23)cc1S(=O)(=O)N1CCN(C)CC1,85% (inactive),78.6% (inactive),74% (inactive),-16.7% (inactive),90.7,74,-5.2% (inactive),1.15% (inactive)
CCn1cnc2sc(C(=O)Nc3ccc4c(c3)OCO4)c(C)c2c1=O,107% (inactive),96.2% (inactive),94% (inactive),11% (inactive),83,94,-8% (inactive),-5.27% (inactive)
CC1(C)S[C@@H]2[C@H](NC(=O)[C@H](N)c3ccccc3)C(=O)N2[C@H]1C(=O)O,103% (inactive),93.8% (inactive),107% (inactive),15.6% (inactive),91.4,107,-5.32% (inactive),3.33% (inactive)
Cc1cc(C)n(C(=O)C23CC4CC(CC(C4)C2)C3)n1,106% (inactive),85.9% (inactive),99.3% (inactive),3.23% (inactive),96.1,99.3,-8.36% (inactive),-5.32% (inactive)
O=C(CN1CCN(c2ccccn2)CC1)N1c2ccccc2CCc2ccccc21,95% (inactive),88.1% (inactive),107% (inactive),-0.175% (inactive),108,107,-6.08% (inactive),-0.55% (inactive)
O=C1CC(c2ccccc2)Cc2nc(N3CCc4ccccc43)ncc21 (configuration not stated),79% (inactive),108% (inactive),76.5% (inactive),12% (inactive),64.6,76.5,-6.89% (inactive),1.82% (inactive)
O=C(CN(c1ccc(F)cc1)S(=O)(=O)c1ccc2c(c1)OCCO2)Nc1cccnc1,77% (inactive),89.5% (inactive),100% (inactive),-0.85% (inactive),101,100,-8.77% (inactive),-3.82% (inactive)
CC(C)(C)C(=O)NC1CCN(C(=O)N2CCCC2)CC1,93% (inactive),102% (inactive),94.5% (inactive),11.3% (inactive),83.2,94.5,-8.24% (inactive),2.91% (inactive)
NS(=O)(=O)c1cc2c(cc1Cl)NCNS2(=O)=O,73% (inactive),97.2% (inactive),91.3% (inactive),-5.11% (inactive),96.4,91.3,0.65% (inactive),1.17% (inactive)
CC(=O)Nc1nnc(S(N)(=O)=O)s1,95% (inactive),88.7% (inactive),109% (inactive),24.6% (inactive),84.6,109,-1.82% (inactive),3.33% (inactive)
CCc1c(C(=O)Nc2ncn(Cc3cccc(C)c3)n2)csc1C,105% (inactive),112% (inactive),85.6% (inactive),4.33% (inactive),81.3,85.6,-2.84% (inactive),-1.64% (inactive)
CCOC(=O)c1c(C)[nH]c(C(=O)Cn2c(=O)c3c(ncn3CC)n(Cc3ccccc3)c2=O)c1C,89% (inactive),98% (inactive),85.2% (inactive),-4.88% (inactive),90.1,85.2,-6.35% (inactive),-2.73% (inactive)
CC(=O)/C(C[N+]1(C)CCCCC1)=N\O,107% (inactive),103% (inactive),105% (inactive),18.9% (inactive),85.6,105,-6.13% (inactive),0.55% (inactive)
CCC(C(=O)OCCN(CC)CC)c1ccccc1 (configuration not stated),114% (inactive),86.8% (inactive),86.7% (inactive),-0.8% (inactive),87.5,86.7,-1.56% (inactive),2.33% (inactive)
